Source: ChEMBL document CHEMBL4311940, “Design, Synthesis, and Biological Evaluation of 4-Methyl Quinazoline Derivatives as Anticancer Agents Simultaneously Targeting Phosphoinositide 3-Kinases and Histone Deacetylases” (J Med Chem, 2019)
Calls of active or inactive are those of the source. No cut-off for these calls is given here.

What was measured:
[1] = target: Histone deacetylase 1 (Homo sapiens, UniProt Q13547); test: Inhibition of recombinant C-terminal His/FLAG-tagged HDAC1 (unknown origin) expressed in baculovirus infected Sf9 insect cells using Ac-peptide as substrate preincubated for 15 mins followed by substrate addition and measured after 1 hr
[2] = target: Phosphatidylinositol 4,5-bisphosphate 3-kinase catalytic subunit alpha isoform (Homo sapiens, UniProt P42336); test: Inhibition of recombinant human PI3Kalpha using PIP2 as substrate incubated for 1 hr by kinase-glo assay
[3] = target: Protein deacetylase HDAC6 (Homo sapiens, UniProt Q9UBN7); test: Inhibition of HDAC6 (unknown origin) using Ac-peptide as substrate preincubated for 15 mins followed by substrate addition and measured after 1 hr
[4] = organism: Homo sapiens; test: Selectivity ratio, ratio of IC50 for recombinant human PI3Kalpha to recombinant human His-tagged PIK3CD/PIK3R1 expressed in baculovirus expression system
[5] = organism: Homo sapiens; test: Inhibition of PI3K in human HCT116 cells assessed as reduction in AKT phosphorylation at T308 residue at 0.02 to 0.5 uM after 16 hrs by Western blot analysis; type: cell-based
Summary of the method: (§1)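 Immunoblot of HCT116 lysates (RIPA). 40 μg protein per lane on 10−12% SDS-PAGE, transferred to nitrocellulose, blocked 0.5 h in 5% milk/TBST. Primary antibodies 1:1000 overnight at 4 °C, secondary 1:1000 for 1 h, bands visualized by enhanced ECL.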

[6] = Drug metabolism in rat bile assessed as glucuronide metabolite formation at 0.74 mg/kg, iv after 1 hr by LC/MS/MS analysis; type: ADME, organism-based; conditions: in vivo
[7] = organism: Homo sapiens; test: Inhibition of PI3K in human HCT116 cells assessed as reduction in AKT phosphorylation at S473 residue at 0.5 to 5 uM after 16 hrs by Western blot analysis; type: cell-based; summary of the method: as §1
[8] = target: Phosphatidylinositol 4-phosphate 3-kinase C2 domain-containing subunit beta (Homo sapiens) (UniProt O00750); test: Binding affinity to wild-type human […] length PIK3C2B (M1 to L1634 residues) expressed in mammalian expression system assessed as residual binding level at 1 uM by Kinomescan method relative to control
Summary of the method: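 Kinomescan binding screen at 1 μM across 97 kinases.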

[9] = Terminal half life in ICR mouse at 3 mg/kg, iv measured after 0.033 to 24 hrs by LC/MS/MS analysis; type: ADME, organism-based; conditions: in vivo, read-out: beta t1/2 (converted)
Summary of the method: (§2)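 Male-unspecified ICR mice, 3 per group iv (3 mg/kg in 10% DMSO/saline) and 5 per group po (30 mg/kg in 0.5% cmc/0.3% Tween 80). Blood sampled 0.033 (iv) or 0.083 (po) to 24 h. Plasma extracted with acetonitrile, analysed by LC/MS/MS; noncompartmental analysis.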

[10] = Terminal half life in ICR mouse at 30 mg/kg, po measured after 0.083 to 24 hrs by LC/MS/MS analysis; type: ADME, organism-based; conditions: in vivo, read-out: beta t1/2 (converted); summary of the method: as §2
[11] = Half life in mouse liver microsomes preincubated for 5 mins followed by NADPH addition by LC/MS analysis; type: ADME, Microsome
Summary of the method: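 Mouse liver microsomes (0.5 mg/mL protein) with compound preincubated 5 min at 37 °C, started with NADPH; quenched with acetonitrile at time points; LC/MS. T1/2 = 0.693/K from ln(concentration) vs time; Clint scaled with factor 3937.5.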

[12] = tested on: HCT-116; test: Antitumor activity against human HCT116 cells xenografted in athymic nude BALB/c mouse assessed as tumor growth inhibition at 100 mpk, po measured 2 times every week relative to control; type: functional; conditions: HCT-116, po, read-out: TGI
Summary of the method: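 Female BALB/c-nu/nu mice, 6–8 weeks, given 2 × 10^6 HCT116 cells in 0.2 mL saline s.c. right flank; randomized at 100–200 mm3. Daily oral dosing in 0.5% cmc with Tween 80; vehicle controls.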

[13] = Toxicity in athymic nude BALB/c mouse xenografted with human HCT116 cells assessed as reduction in body weight at 100 to 150 mpk, po measured 2 times every week; type: organism-based; conditions: in vivo
[14] = Drug level in tumor of human HCT116 cells xenografted in athymic nude BALB/c mouse at 100 mpk, po by LC/MS/MS analysis; type: ADME, organism-based, Neoplasm; conditions: in vivo, 100 mg/kg
Summary of the method: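 HCT116 xenografted nude mice given daily oral doses; tumor tissue sampled 1 h after final dose and compound level measured (ng/g).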

[15] = tested on: Mus musculus; test: In vivo inhibition of HDAC in tumor of human HCT116 cells xenografted in athymic nude BALB/c mouse assessed as increase in acetylated histone-H3 expression by DAB staining based immunohistochemistry method; type: functional, organism-based
Summary of the method: (§3)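 HCT116 xenograft tumors from treated and vehicle mice stained immunohistochemically for Ki67, acetyl-H3 and p-AKT(S473) (200×); integrated optical density quantified; mean ± SEM, n = 5−7, one-way ANOVA versus vehicle.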

[16] = tested on: Mus musculus; test: In vivo inhibition of PI3K/HDAC in tumor of human HCT116 cells xenografted in athymic nude BALB/c mouse assessed as reduction in phosphorylated Ki67 expression by DAB staining based immunohistochemistry method; type: functional, organism-based; summary of the method: as §3
[17] = tested on: HGC-27; test: Antitumor activity against human HGC27 cells xenografted in athymic nude BALB/c mouse assessed as tumor growth inhibition at 200 mpk, po measured 2 times every week; type: functional; conditions: HGC-27, po, read-out: TGI
Summary of the method: (§4)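 HGC-27 xenograft: 2 × 10^6 cells in 0.2 mL saline s.c. right flank of female BALB/c-nu/nu mice (6–8 weeks); randomized at 100–200 mm3. Oral dosing in 0.5% cmc with Tween 80, intraperitoneal in saline; vehicle given orally daily.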

[18] = tested on: HGC-27; test: Antitumor activity against human HGC27 cells xenografted in athymic nude BALB/c mouse assessed as tumor growth inhibition at 30 mpk, ip measured 2 times every week; type: functional; conditions: HGC-27, ip, read-out: TGI; summary of the method: as §4
[19] = Toxicity in athymic nude BALB/c mouse xenografted with human HGC27 cells assessed as reduction in body weight at 30 mpk, ip measured 2 times every week relative to control; type: organism-based; design: scale not given: the % may be the effect or the level left; conditions: in vivo, 30 mg/kg
[20] = tested on: Mus musculus; test: In vivo inhibition of PI3K in tumor of human HGC27 cells xenografted in athymic nude BALB/c mouse assessed as reduction in phosphorylated AKT expression at S473 residue by DAB staining based immunohistochemistry method; type: functional, organism-based
Summary of the method: (§5)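 HGC-27 xenograft tumors from treated and vehicle mice immunostained for Ki67, Ac-H3 and p-AKT(S473) (200×); integrated optical density analysed; mean ± SEM, n = 5−7, one-way ANOVA versus vehicle.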

[21] = tested on: Mus musculus; test: In vivo inhibition of HDAC in tumor of human HGC27 cells xenografted in athymic nude BALB/c mouse assessed as increase in acetylated histone-H3 expression by DAB staining based immunohistochemistry method; type: functional, organism-based; summary of the method: as §5
[22] = tested on: Mus musculus; test: In vivo inhibition of PI3K/HDAC in tumor of human HGC27 cells xenografted in athymic nude BALB/c mouse assessed as reduction in phosphorylated Ki67 expression by DAB staining based immunohistochemistry method; type: functional, organism-based; summary of the method: as §5
[23] = Drug metabolism in rat bile assessed as hydrolyzed metabolite formation at 0.74 mg/kg, iv after 1 hr by LC/MS/MS analysis; type: ADME, organism-based; conditions: in vivo

Phosphatidylinositol 4,5-bisphosphate 3-kinase catalytic subunit alpha isoform, sequence (P42336 whole entry, canonical isoform): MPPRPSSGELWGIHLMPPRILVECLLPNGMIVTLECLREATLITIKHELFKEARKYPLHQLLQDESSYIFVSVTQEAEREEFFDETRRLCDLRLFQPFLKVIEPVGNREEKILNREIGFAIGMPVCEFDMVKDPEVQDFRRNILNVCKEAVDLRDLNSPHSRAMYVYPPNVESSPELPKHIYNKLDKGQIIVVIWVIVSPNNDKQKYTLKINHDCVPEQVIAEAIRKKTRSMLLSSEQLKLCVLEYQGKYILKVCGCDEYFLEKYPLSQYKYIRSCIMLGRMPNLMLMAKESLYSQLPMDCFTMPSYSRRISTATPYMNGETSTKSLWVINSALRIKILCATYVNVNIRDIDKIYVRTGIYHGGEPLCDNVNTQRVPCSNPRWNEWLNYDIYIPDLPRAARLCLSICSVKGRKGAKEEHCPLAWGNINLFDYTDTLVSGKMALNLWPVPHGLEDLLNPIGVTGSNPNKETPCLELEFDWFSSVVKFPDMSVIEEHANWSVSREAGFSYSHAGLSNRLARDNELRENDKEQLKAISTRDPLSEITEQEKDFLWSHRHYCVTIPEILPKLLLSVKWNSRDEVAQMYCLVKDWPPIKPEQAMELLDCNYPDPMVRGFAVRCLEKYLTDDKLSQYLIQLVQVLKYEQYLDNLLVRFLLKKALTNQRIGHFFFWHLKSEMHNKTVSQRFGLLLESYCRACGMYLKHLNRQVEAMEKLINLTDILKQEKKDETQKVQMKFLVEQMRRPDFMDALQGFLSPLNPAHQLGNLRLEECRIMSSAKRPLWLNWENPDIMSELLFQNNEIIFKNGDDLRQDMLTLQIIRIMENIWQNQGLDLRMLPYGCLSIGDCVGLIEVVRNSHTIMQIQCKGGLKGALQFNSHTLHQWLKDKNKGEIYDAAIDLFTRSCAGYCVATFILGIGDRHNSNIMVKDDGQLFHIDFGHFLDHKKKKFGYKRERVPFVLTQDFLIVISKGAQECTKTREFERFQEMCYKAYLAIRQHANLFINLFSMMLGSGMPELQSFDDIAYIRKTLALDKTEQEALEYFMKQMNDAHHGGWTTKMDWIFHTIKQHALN
Phosphatidylinositol 4-phosphate 3-kinase C2 domain-containing subunit beta (Homo sapiens), sequence (O00750 whole entry, the tested form may be a part): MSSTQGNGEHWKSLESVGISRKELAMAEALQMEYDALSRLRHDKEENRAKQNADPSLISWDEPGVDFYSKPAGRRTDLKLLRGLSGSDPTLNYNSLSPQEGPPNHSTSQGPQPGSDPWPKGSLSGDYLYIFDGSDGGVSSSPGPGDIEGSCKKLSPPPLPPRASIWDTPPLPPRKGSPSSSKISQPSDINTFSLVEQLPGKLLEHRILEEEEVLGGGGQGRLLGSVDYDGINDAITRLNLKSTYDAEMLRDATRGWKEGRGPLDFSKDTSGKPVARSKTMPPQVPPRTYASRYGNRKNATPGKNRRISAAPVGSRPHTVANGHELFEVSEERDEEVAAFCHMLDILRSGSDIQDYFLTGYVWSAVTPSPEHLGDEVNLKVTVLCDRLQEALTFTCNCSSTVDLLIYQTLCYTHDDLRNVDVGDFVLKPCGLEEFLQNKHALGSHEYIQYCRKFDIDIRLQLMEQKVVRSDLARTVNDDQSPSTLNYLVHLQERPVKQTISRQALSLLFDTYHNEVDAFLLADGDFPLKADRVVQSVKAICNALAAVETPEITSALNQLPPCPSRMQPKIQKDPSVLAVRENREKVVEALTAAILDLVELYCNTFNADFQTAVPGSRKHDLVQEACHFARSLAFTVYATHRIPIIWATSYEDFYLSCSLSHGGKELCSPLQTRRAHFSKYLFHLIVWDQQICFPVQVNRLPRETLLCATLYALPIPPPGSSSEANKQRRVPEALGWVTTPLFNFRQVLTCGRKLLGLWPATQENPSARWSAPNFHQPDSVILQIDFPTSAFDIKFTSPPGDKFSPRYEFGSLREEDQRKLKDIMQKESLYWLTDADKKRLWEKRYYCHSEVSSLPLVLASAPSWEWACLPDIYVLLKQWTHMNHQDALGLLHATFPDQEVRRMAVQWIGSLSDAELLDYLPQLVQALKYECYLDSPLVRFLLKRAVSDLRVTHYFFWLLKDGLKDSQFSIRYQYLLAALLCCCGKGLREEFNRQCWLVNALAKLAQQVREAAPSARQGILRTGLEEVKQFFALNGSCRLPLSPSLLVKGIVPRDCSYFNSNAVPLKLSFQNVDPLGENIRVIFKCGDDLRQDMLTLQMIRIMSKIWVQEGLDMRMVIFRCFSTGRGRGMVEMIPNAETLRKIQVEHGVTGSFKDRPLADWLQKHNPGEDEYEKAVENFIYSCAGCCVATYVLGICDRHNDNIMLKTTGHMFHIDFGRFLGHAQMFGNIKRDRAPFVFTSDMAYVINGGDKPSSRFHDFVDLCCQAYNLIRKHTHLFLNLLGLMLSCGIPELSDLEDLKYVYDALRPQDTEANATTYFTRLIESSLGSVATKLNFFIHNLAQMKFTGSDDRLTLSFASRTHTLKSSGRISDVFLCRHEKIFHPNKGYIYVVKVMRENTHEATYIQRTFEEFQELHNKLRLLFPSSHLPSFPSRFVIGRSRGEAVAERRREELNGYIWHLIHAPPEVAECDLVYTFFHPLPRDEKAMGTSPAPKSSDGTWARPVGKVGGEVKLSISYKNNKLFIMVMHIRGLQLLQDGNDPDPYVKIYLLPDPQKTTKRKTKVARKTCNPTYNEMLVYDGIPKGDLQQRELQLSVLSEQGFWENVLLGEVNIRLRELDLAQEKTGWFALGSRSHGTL
Protein deacetylase HDAC6, sequence (Q9UBN7 whole entry): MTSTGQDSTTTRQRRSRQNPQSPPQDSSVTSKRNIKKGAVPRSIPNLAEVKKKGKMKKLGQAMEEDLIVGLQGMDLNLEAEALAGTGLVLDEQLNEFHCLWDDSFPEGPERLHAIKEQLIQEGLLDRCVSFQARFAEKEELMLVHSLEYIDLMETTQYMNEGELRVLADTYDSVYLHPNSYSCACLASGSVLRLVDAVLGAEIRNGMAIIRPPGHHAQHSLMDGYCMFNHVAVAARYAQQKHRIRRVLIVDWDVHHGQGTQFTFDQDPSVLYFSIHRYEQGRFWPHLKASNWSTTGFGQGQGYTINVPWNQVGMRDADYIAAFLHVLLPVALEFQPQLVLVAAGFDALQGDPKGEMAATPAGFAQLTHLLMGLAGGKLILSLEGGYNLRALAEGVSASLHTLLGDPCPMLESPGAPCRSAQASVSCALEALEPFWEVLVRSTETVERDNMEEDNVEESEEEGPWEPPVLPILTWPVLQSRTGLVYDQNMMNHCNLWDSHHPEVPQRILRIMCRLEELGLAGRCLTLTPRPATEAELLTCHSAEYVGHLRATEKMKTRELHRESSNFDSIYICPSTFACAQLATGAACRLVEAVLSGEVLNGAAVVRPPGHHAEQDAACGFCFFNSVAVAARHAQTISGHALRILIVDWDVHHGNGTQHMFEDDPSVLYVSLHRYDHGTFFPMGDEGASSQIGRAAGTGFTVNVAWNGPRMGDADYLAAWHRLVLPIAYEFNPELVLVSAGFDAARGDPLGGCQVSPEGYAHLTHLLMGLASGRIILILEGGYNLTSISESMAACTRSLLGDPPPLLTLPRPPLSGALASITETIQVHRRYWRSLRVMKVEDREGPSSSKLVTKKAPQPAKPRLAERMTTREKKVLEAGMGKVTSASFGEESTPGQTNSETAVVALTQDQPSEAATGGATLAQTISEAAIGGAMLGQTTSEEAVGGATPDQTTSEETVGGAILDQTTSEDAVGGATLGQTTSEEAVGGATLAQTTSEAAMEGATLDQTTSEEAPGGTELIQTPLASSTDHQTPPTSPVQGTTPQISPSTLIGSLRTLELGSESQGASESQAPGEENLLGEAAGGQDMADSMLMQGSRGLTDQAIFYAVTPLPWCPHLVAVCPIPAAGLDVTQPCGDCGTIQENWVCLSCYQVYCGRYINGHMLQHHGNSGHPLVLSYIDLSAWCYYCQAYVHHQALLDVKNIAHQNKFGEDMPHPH
Histone deacetylase 1, sequence (Q13547 whole entry, canonical isoform): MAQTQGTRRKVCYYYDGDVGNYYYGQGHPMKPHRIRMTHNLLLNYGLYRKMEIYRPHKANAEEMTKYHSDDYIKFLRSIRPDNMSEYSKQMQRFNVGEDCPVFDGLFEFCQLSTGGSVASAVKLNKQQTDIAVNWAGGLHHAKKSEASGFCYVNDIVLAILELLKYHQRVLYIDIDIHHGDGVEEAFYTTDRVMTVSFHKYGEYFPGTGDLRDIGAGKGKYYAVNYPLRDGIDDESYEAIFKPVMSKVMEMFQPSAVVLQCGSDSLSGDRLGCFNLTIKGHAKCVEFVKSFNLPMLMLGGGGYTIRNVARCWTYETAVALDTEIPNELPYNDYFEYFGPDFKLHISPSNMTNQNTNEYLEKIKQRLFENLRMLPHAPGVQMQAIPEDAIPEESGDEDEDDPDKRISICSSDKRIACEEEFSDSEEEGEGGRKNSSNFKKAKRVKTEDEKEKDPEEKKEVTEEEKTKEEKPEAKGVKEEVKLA

Work on `COc1ccc(-c2cc(OCCN(C)c3ncc(C(=O)NO)cn3)c3ncnc(C)c3c2)cn1` yielded an IC50 [1] of 1.3 nM, an IC50 [2] of 226 nM and an IC50 [3] of 17 nM. The Ratio IC50 [4] was > 5 and the inhibition [5] was “Active”.

In the case of `COc1ncc(-c2cc(OCCCCCCC(=O)NO)c3ncnc(C)c3c2)cc1F`, the Drug metabolism [6] is reported as “Metabolite_Detected”, the inhibition [7] is reported as “Active” and the Activity [8] is reported as 27%. The half-life [9] was 19.8 min, the half-life [10] was 124 min and the half-life [11] was 24.6 min. The inhibition in vivo at 100 mg/kg [12] was 18.3%, the Activity [13] was “Toxic” and the Drug uptake [14] was 72.7 ng/g. For the same compound, the inhibition [15] was “Dose-dependent effect”, the inhibition [16] was “Dose-dependent effect” and the inhibition in vivo at 200 mg/kg [17] was 45.9%. The inhibition in vivo at 30 mg/kg [18] was 62.6%, the Activity [19] was 20% and the inhibition [20] was “Active”. For the same compound, the inhibition [21] was “Active”, the inhibition [22] was “Active” and the Drug metabolism [23] was “Metabolite_Detected”.
